{"source": "paper PMC10401071", "about": "(Cancer Discovery, 2023)", "key": {"[1]": {"system": "advanced or metastatic solid tumors", "assay": "Antitumor activity, investigator-assessed per RECIST v1.1, PFS by Kaplan–Meier", "format": "in vivo, human", "conditions": "for duration of stable disease: WDLPS; for duration of response: partial response"}, "[2]": {"assay": "Phase Ia dose escalation: dose-limiting toxicities", "format": "in vivo, human", "conditions": "for maximum tolerated dose (MTD): based on DLTs during cycle 1 and BLRM", "summary_of_the_method": "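Escalating oral doses, day 1 q21d (10–80 mg) or days 1 and 8 q28d (5–60 mg). DLTs were counted over cycle 1 (21 or 28 days). The MTD was the highest dose with <25% risk of true DLT rate ≥33%, estimated by BLRM with overdose control. The RDE came from a supplementary BLRM on haematologic AEs of interest over the whole treatment period.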"}}, "data": [{"molecule": "Cc1c(C(=O)O)ccc2c3n(nc12)[C@@H]1[C@H](C3)N(CC2CC2)[C@@]2(C(=O)Nc3cc(Cl)ccc32)[C@H]1c1cccc(Cl)c1F", "note": "[brigimadlin]", "values": [{"measurement": "disease control rate", "setting": "[1]; 12 patients with DDLPS", "value": 75, "unit": "%"}, {"measurement": "Complete response", "setting": "[1]; All patients (N = 54)", "value": "0 n (%)"}, {"measurement": "Confirmed objective response", "setting": "[1]; All patients (N = 54)", "value": "6 (11.1) n (%)"}, {"measurement": "Disease control", "setting": "[1]; All patients (N = 54)", "value": "40 (74.1) n (%)"}, {"measurement": "Not evaluable (best overall response)", "setting": "[1]; All patients (N = 54)", "value": "3 (5.6) n (%)"}, {"measurement": "Partial response", "setting": "[1]; All patients (N = 54)", "value": "6 (11.1) n (%)"}, {"measurement": "Progressive disease", "setting": "[1]; All patients (N = 54)", "value": "11 (20.4) n (%)"}, {"measurement": "Stable disease", "setting": "[1]; All patients (N = 54)", "value": "34 (63.0) n (%)"}, {"measurement": "overall response rate", "setting": "[1]; D1D8q4w", "value": 8.0, "unit": "%"}, {"measurement": "Complete response", "setting": "[1]; D1D8q4w (n = 25)", "value": "0 n (%)"}, {"measurement": "Confirmed objective response", "setting": "[1]; D1D8q4w (n = 25)", "value": "2 (8.0) n (%)"}, {"measurement": "Disease control", "setting": "[1]; D1D8q4w (n = 25)", "value": "18 (72.0) n (%)"}, {"measurement": "Not evaluable (best overall response)", "setting": "[1]; D1D8q4w (n = 25)", "value": "2 (8.0) n (%)"}, {"measurement": "Partial response", "setting": "[1]; D1D8q4w (n = 25)", "value": "2 (8.0) n (%)"}, {"measurement": "Progressive disease", "setting": "[1]; D1D8q4w (n = 25)", "value": "5 (20.0) n (%)"}, {"measurement": "Stable disease", "setting": "[1]; D1D8q4w (n = 25)", "value": "16 (64.0) n (%)"}, {"measurement": "disease control rate", "setting": "[1]; D1D8q4w arm", "value": 72.0, "unit": "%"}, {"measurement": "median progression-free survival (PFS)", "setting": "[1]; D1D8q4w arm, 95% CI: 3.7–18.5", "value": 8.0, "unit": "months"}, {"measurement": "overall response rate", "setting": "[1]; D1q3w", "value": 13.8, "unit": "%"}, {"measurement": "Complete response", "setting": "[1]; D1q3w (n = 29)", "value": "0 n (%)"}, {"measurement": "Confirmed objective response", "setting": "[1]; D1q3w (n = 29)", "value": "4 (13.8) n (%)"}, {"measurement": "Disease control", "setting": "[1]; D1q3w (n = 29)", "value": "22 (75.9) n (%)"}, {"measurement": "Not evaluable (best overall response)", "setting": "[1]; D1q3w (n = 29)", "value": "1 (3.4) n (%)"}, {"measurement": "Partial response", "setting": "[1]; D1q3w (n = 29)", "value": "4 (13.8) n (%)"}, {"measurement": "Progressive disease", "setting": "[1]; D1q3w (n = 29)", "value": "6 (20.7) n (%)"}, {"measurement": "Stable disease", "setting": "[1]; D1q3w (n = 29)", "value": "18 (62.1) n (%)"}, {"measurement": "disease control rate", "setting": "[1]; D1q3w arm", "value": 75.9, "unit": "%"}, {"measurement": "median progression-free survival (PFS)", "setting": "[1]; D1q3w arm, 95% CI: 3.0–20.7", "value": 10.6, "unit": "months"}, {"measurement": "duration of stable disease", "setting": "[1]; one patient", "value": "> 14", "unit": "months"}, {"measurement": "duration of stable disease", "setting": "[1]; the other two patients", "value": "~8", "unit": "months"}, {"measurement": "disease control rate", "setting": "[1]; all 54 patients", "value": 74.1, "unit": "%"}, {"measurement": "overall response rate", "setting": "[1]; all 54 patients, data cutoff October 24, 2022", "value": 11.1, "unit": "%"}, {"measurement": "PFS", "setting": "[1]; all seven patients with WDLPS", "value": "> 7.5", "unit": "months"}, {"measurement": "duration of partial response", "setting": "[1]; four WDLPS patients, ranging up to about 25 months", "value": "≥ 12", "unit": "months"}, {"measurement": "patients achieving PFS ≥14 months", "setting": "[1]; of seven patients with WDLPS", "value": "five"}, {"measurement": "patients achieving a partial response", "setting": "[1]; of seven patients with WDLPS", "value": "four"}, {"measurement": "patients achieving stable disease", "setting": "[1]; of seven patients with WDLPS", "value": "three"}, {"measurement": "patients achieving stable disease", "setting": "[1]; of the 12 patients with DDLPS", "value": "nine"}, {"measurement": "duration of response", "setting": "[1]; one patient with MDM2-amplified intrahepatic cholangiocarcinoma", "value": "~12", "unit": "months"}, {"measurement": "duration of response", "setting": "[1]; one patient with MDM2-amplified pancreatic cancer", "value": "> 5.5", "unit": "months"}, {"measurement": "median progression-free survival (PFS)", "setting": "[1]; overall, preliminary analysis, 95% CI: 3.8–13.5", "value": 8.1, "unit": "months"}, {"measurement": "disease control rate", "setting": "[1]; seven patients with WDLPS", "value": 100, "unit": "%"}, {"measurement": "tumor reduction (partial response)", "setting": "[1]; single patient (Fig. 3A), MDM2-amplified WDLPS, 20 mg q3w, starting at cycle 2", "value": 31, "unit": "%"}, {"measurement": "tumor reduction", "setting": "[1]; single patient (Fig. 3A), MDM2-amplified WDLPS, cycle 19, dose reduced to 10 mg", "value": 47, "unit": "%"}, {"measurement": "tumor reduction (partial response)", "setting": "[1]; single patient (Fig. 3B), MDM2-amplified WDLPS, 80 mg D1q3w, cycle 3", "value": 32, "unit": "%"}, {"measurement": "best tumor reduction", "setting": "[1]; single patient (Fig. 3B), MDM2-amplified WDLPS, at data cutoff", "value": 42, "unit": "%"}, {"measurement": "time on treatment", "setting": "[1]; single patient (Fig. 3B), MDM2-amplified WDLPS, ongoing at data cutoff", "value": "more than 25 months"}, {"measurement": "time on treatment before progressive disease", "setting": "[1]; single patient (Fig. 3D), MDM2-amplified cholangiocarcinoma", "value": 13.3, "unit": "months"}, {"measurement": "treatment discontinuation due to a DLT in cycle 1", "setting": "[2]; D1D8q4w arm", "value": "no patient discontinued treatment due to a DLT in cycle 1"}, {"measurement": "patients with DLTs during the MTD evaluation period (cycle 1)", "setting": "[2]; D1D8q4w arm, 5 to 60 mg", "value": "Three"}, {"measurement": "maximum tolerated dose (MTD)", "setting": "[2]; D1D8q4w", "value": 45, "unit": "mg"}, {"measurement": "treatment discontinuation due to a DLT in cycle 1", "setting": "[2]; D1q3w arm", "value": "No patient discontinued treatment due to a DLT in cycle 1"}, {"measurement": "patients with DLTs during the MTD evaluation period (cycle 1)", "setting": "[2]; D1q3w arm, 10 to 80 mg", "value": "Five"}, {"measurement": "maximum tolerated dose (MTD)", "setting": "[2]; D1q3w", "value": 60, "unit": "mg"}, {"measurement": "patients with DLTs after the MTD evaluation period", "setting": "[2]; both arms", "value": "Seven"}, {"measurement": "recommended dose for expansion (RDE) for phase Ib", "setting": "[2]; q3w, supplementary BLRM analysis of AEs of interest over entire treatment period", "value": 45, "unit": "mg"}]}]}
